Shown are actives, neighbours in structure and some others; about 2% of the full set was active somewhere.
FXN GAA850 act = activators of GAA850 frataxin (FXN) promoter; 0.56% of 360,000 active; HEK293 lucGAA850 FXN promoter luciferase reporter, 24 h; percent of 10 µM SAHA response; activation, % at 6 µM;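 active = activation above the average of all compounds screened plus 3 SD, cutoff fixed separately per campaign, cut at about 7.5% in these data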;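 also: 0% = DMSO wells and 100% = 10 µM SAHA wells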
NR2E3 ag-1 = NR2E3 (human) agonism. GST-NR2E3/biotin-RetCOR TR-FRET, 1536-well. inhibition of corepressor binding, % at 4.78 µM. 0.12% of 320,000 active. AID 2300;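 active = percent inhibition above the cutoff of mean plus 3 SD of all tested compounds, set per screening campaign, cut at about 20% in these data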;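 also: 0% = DMSO wells and 100% = biotin wells as full block of FRET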
Target sequence (Q9Y5X4 whole entry, looked up): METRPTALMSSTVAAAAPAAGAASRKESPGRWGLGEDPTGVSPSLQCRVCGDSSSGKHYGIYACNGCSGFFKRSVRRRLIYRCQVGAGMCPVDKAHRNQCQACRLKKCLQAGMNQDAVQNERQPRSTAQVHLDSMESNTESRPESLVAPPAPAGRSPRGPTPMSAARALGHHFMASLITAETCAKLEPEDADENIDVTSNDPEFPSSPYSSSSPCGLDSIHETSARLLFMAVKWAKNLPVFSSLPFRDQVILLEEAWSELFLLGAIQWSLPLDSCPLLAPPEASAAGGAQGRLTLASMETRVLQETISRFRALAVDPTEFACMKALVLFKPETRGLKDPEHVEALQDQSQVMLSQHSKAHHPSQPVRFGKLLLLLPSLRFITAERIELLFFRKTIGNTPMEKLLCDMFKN
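Format: 1536-well format; test system: GST-NR2E3 and biotin-RetCOR proteins; read-out basis: percent inhibition of TR-FRET ratio; timing: 5 h incubation at 4 °C; detection: time-resolved FRET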
T cell HTS = modulates CD8 T cell binding to vesicles. response (vesicle binding), % at 7 µM. 0.068% of 330,000 active. AID 2052. 2C CD8+ T cell-vesicle binding, flow cytometry; hits give low values;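 active = response, share of CD8 T cells binding vesicles, and their 90th percentile fluorescence all below set limits, cut at about 80% in these data, passing the limit was not always enough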;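 also: values below 100% mean blocked vesicle binding to the CD8+ T cells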
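Assay system: 2C TCR transgenic mouse naive CD8+ T cells, MACS-purified | Read-out: CD8+ gate FL2 mean fluorescence as % of same-row positive control | Signal: High-throughput flow cytometry with anti-B7-1 and anti-CD8 staining | Timing: Binding step 1.5 h, 37 °C, antibody labelling 20 min, ice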
NR2E3 ag-2 = human photoreceptor-specific nuclear receptor agonism; CHO-S Gal4-NCOR/VP16-NR2E3 two-hybrid, luciferase; inhibition of corepressor binding, % at 3.98 µM; 0.35% of 360,000 active;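 active = inhibition above the mean of all tested compounds plus 3 SD, cut at about 70% in these data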;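 also: 0% = DMSO with NR2E3 transfected cells and 100% = cells lacking NR2E3 construct; higher means lower luciferase signal from less NR2E3 corepressor binding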
Myeloid diff 2 = myeloid differentiation induction; ER-HoxA9 myeloid progenitors, lysozyme-GFP differentiation, flow cytometry; calls only at 10 µM; 1% of 360,000 active; AID 624256;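 active = normalized GFP-positive differentiation at or above the plate's own cutoff, the solvent-only control mean plus 3 SD; inconclusive = no clear call, values can overlap the other calls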;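 also: cells exposed to compound for four days before flow analysis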
* hit, by the source's call; i = inactive; ? = inconclusive; nt = no result given; + = active, no number.

SMILES | FXN GAA850 act | NR2E3 ag-1 | T cell HTS | NR2E3 ag-2 | Myeloid diff 2
CCN1CCN(c2ccc(S(=O)(=O)N3CCOCC3)cc2NC(=O)C(C)Oc2ccc(Cl)cc2)CC1 (stereo not given) | 0.7 | -2.5 | 169.0 | -0.8 | i
CC(/C=N\NC(=O)Cn1c(C)nc2ccccc21)=C\c1ccccc1 | -1.6 | -0.2 | 428.3 | 37.1 | +
Cc1ccc(O)c(NC(=O)c2cc(-c3ccccc3Cl)on2)c1 | 2.8 | -2.6 | 224.1 | -8.4 | i
CN(C)c1nc2c(N)ncnc2n1C1OC(CO)C(O)C1O (stereo not given) | -1.5 | nt | nt | -15.7 | i
N#C/C(=C\c1ccc(N2CCOCC2)o1)c1nc2ccccc2[nH]1 | 0.6 | -8.0 | i | -37.0 | +
O=[N+]([O-])c1cc(C2Nc3cccc4cccc(c34)N2)ccc1Cl | 1.6 | -2.3 | 548.3 | -35.3 | +
CCOc1ccc(C(Nc2cccnc2)c2cc(Cl)c3cccnc3c2O)cc1 (stereo not given) | -0.6 | -2.4 | 119.8 | -28.1 | +
O=C(NN=Cc1ccc(O)cc1O)c1ccccc1NS(=O)(=O)c1cccs1 | -0.4 | nt | 461.3 | -18.1 | i
Cc1ccc(-c2nc(NC(=O)CSc3nnc4scc(-c5ccccc5)n34)ns2)cc1 | -1.1 | -2.4 | 172.3 | -10.1 | +
c1ccc(N2CCN(Cc3nc4ccccc4[nH]3)CC2)nc1 | -0.6 | 1.8 | 293.0 | -5.9 | +
COc1ccc(C)c2sc(N3CCCC3)nc12 | -0.7 | 2.9 | 564.4 | -0.5 | i
CCOc1ncccc1C(=O)NC(C)CCc1ccccc1 (stereo not given) | 2.1 | nt | 193.5 | 8.4 | +
CCCn1c(N)c(C(=O)CSc2nnc(-c3cccs3)n2C2CC2)c(=O)[nH]c1=O | -0.9 | nt | 279.1 | -8.8 | i
c1ccc2c(C[C@@H]3CNCCN3CC3CCCCC3)cccc2c1 | 1.3 | 2.6 | 438.2 | -28.2 | +
NC(=O)c1ncn([C@@H]2O[C@H](CNCc3cnc(N4CCOCC4)nc3)[C@@H](O)[C@H]2O)n1 | 0.4 | nt | nt | -16.1 | i
COC(=O)c1cc2c(cc1NC(=O)CSCCc1ccccn1)OCO2 | 0.7 | 1.2 | 165.4 | -7.3 | +
Cc1ccc(-n2c(SCC(=O)c3c(N)n(C)c(=O)n(C)c3=O)nc3sc4c(c3c2=O)CCCC4)c(C)c1 | -0.7 | -0.6 | 344.3 | -2.3 | +
O=C(NC1CCCc2ccccc21)c1n[nH]c(=O)c2ccccc12 (stereo not given) | -2.2 | -4.3 | 234.8 | -16.6 | +
CCOC(=O)c1ccc(NC(=O)CN(C)S(=O)(=O)c2ccc(OC)cc2)cc1 | -0.5 | 4.7 | 89.1 | -11.0 | +
Cn1c2ccccc2c(=O)c2ccc(NCCc3cccs3)cc21 | 10.0* | nt | 240.5 | -118.7 | +
COc1ccccc1N1C(C)=CC(=C(C#N)c2nc3ccccc3s2)C=C1C | -6.6 | 2.6 | 246.5 | 13.1 | +
CCOC(=O)c1ccc(NC(=O)Nc2ccn(C)n2)cc1 | 0.4 | -2.2 | 563.4 | -16.7 | +
Cc1ccc([C@H]2C(C(=O)O)=CC[C@@H](c3ccc(C)cc3)N2S(=O)(=O)c2ccccc2C)cc1 | -1.1 | nt | 202.2 | 2.4 | i
COc1ccc(N(CC(=O)Nc2ccccc2OC)S(=O)(=O)c2ccc(NC(C)=O)cc2)cc1 | -4.0 | -2.8 | 55.9 | -23.4 | +
COc1ccc(NC(=O)CN(C)CC(=O)N(C)C2(C#N)CCC(C)CC2)cc1 (stereo not given) | 0.8 | 6.8 | 121.9 | 14.7 | i
SMILES | FXN GAA850 act | NR2E3 ag-1 | T cell HTS | NR2E3 ag-2 | Myeloid diff 2
Cn1c(=O)c2[nH]c(CCCCc3nc4ccccc4[nH]3)nc2n(C)c1=O | -1.1 | nt | nt | -16.2 | i
Fc1cc2[nH]c(=S)[nH]c2c(Br)c1N1CCSCC1 | 1.6 | 0.1 | 69.3 | -76.4 | i
COc1ccccc1-c1nc(SCC(=O)Nc2cc(C)on2)c2c(=O)n(C)c(=O)n(C)c2n1 | -0.6 | 1.8 | 278.5 | -3.1 | i
Cc1ccc(NC(=O)CCc2nnc3ccc(N4CCC5(CC4)OCCO5)nn23)cc1F | 0.8 | -1.1 | i | -22.7 | i
COc1cc(-c2c(C#N)c(N)nc(SCc3ccncc3)c2C#N)cc(OC)c1OC | -7.6 | -1.7 | 240.3 | -10.2 | i
CCOc1ccc(N2C(=O)CNC2=S)cc1 | 1.2 | 1.7 | 248.2 | -22.4 | i
Cc1nc2c3cc(F)ccc3n(Cc3ccc(F)cc3)c2s1 | -1.9 | 5.3 | 407.0 | -45.1 | +
CC1CCN(C(=O)COC(=O)c2cc3ccccc3oc2=O)CC1 | -4.0 | nt | 396.7 | 17.3 | i
CCOc1ccc(CCN2C(=S)N([C@@H](Cc3ccc(O)cc3)CN3CCC[C@@H]3CN3C(=S)NC[C@@H]3CC(C)C)C[C@@H]2Cc2ccc(O)cc2)cc1 | nt | nt | nt | 37.2 | +
Cc1nc(-c2ccccc2)sc1-c1nc(-c2cccnc2)ncc1S(=O)(=O)c1ccccc1 | 0.7 | 1.7 | 273.8 | -1.7 | +
CCc1ccc(NC(=O)CSc2nc3ccccc3nc2N2CCCC2)cc1 | 0.7 | 3.4 | 448.0 | -25.3 | i
CCOC(=O)c1cnc(-n2nc(C)cc2C)nc1NCc1ccc2c(c1)OCO2 | -1.2 | 2.3 | 223.2 | 82.2* | i
Cc1ccc(C(=O)O)cc1NC(=O)CCc1c(C)noc1C | 0.4 | nt | nt | -18.4 | i
O=C(Nc1nc(-c2cccs2)cs1)c1cccc(S(=O)(=O)N2CCCCCC2)c1 | 1.5 | -1.2 | 225.9 | -31.4 | +
CCc1cccc(CC)c1NC(=O)C(NS(=O)(=O)c1cccs1)c1ccccc1 (stereo not given) | -0.9 | -0.9 | 400.8 | -20.1 | i
COc1ccccc1N1CCN(C2CCCN(C(=O)CN3CCCC3=O)C2)CC1 (stereo not given) | 0.8 | nt | 299.2 | -5.6 | i
CC1=Nc2ccccc2/C1=C\c1nc(-c2ccc(C(F)(F)F)cc2)oc1O | -1.7 | 2.7 | 250.3 | -6.9 | +
Cc1ccc(Cl)cc1N1CCN(C(=O)c2cn(C)c(=O)c3c2c2ccccc2n3C)CC1 | -0.3 | -1.9 | 410.0 | 10.2 | +
Cc1nnc(-c2cccc(Br)c2)c2cn(-c3ccccc3)nc12 | -1.8 | -2.4 | i | 4.8 | +
COc1ccc(CCNS(=O)(=O)c2cn(C)cn2)cc1OC | 3.6 | -1.1 | 217.3 | -21.1 | +
c1cncc(-c2csc(-c3cccnc3)n2)c1 | 0.4 | -3.0 | 496.4 | -12.5 | i
CC1CCCN(CCCNC(=O)c2ccc3c(c2)N(Cc2ccc(F)cc2)C(=O)c2ccccc2S3=O)C1 (stereo not given) | -4.6 | -2.2 | 577.8 | 14.1 | i
CN1CCN(C(=O)CSc2nc(-c3cccs3)cc(-c3cccs3)c2C#N)CC1 | 1.3 | 4.3 | 182.2 | -14.4 | +
N#CC(C#N)=c1ccc2c(c1)NC1(CCCCC1)N=2 | 0.3 | -37.0 | 474.2 | 12.8 | +
CCOC1=C2CN(S(=O)(=O)c3ccc(C)cc3)[C@H](c3cccc4ccccc34)C[C@H]2[C@H]2C(=O)N(c3ccccc3)C(=O)[C@H]2C1 | nt | nt | nt | -17.9 | i
